Assay results reported in ChEMBL document CHEMBL1154067, “Antiviral and cytotoxic activities of aminoarylazo compounds and aryltriazene derivatives” (Bioorg Med Chem, 2009).
Active and inactive are the calls of the source. No rule for the calls is given here.

Legend:
Poliovirus 1 = experiment: Antiviral activity against Human poliovirus 1 strain Sabin after 2 days by plaque reduction assay; assay type: functional; conditions: Enterovirus C, 48 h
[1] = system: Respiratory syncytial virus; experiment: Antiviral activity against Respiratory syncytial virus A2 infected in Vero-76 cells after 5 days by plaque reduction assay; assay type: functional, organism-based; conditions: human respiratory syncytial virus, A2, Vero 76, 120 h
[2] = Cytotoxicity against hamster BHK21 cells assessed as reduction in cell viability after 48 to 96 hrs by MTT assay; assay type: cell-based, Mesocricetus auratus, BHK-21; conditions: bhk-21
Summary of the method: (§1)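 Mock-infected cells in maintenance medium, MDBK at 6 × 10^5 and BHK at 1 × 10^6 cells/mL initial density, with or without serial compound dilutions. Run in parallel with antiviral assays. Viability by MTT after 48–96 h at 37 °C, 5% CO2. CC50 = concentration reducing viability 50%.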

Human alphaherpesvirus 1 = experiment: Antiviral activity against HSV1 infected in Vero-76 cells after 3 days by plaque reduction assay; assay type: functional, organism-based; conditions: Human alphaherpesvirus 1, Vero 76, 72 h
Vaccinia virus = experiment: Antiviral activity against Vaccinia virus after 3 days by plaque reduction assay; assay type: functional, organism-based; conditions: Orthopoxvirus vaccinia
[3] = system: Vesicular stomatitis virus; experiment: Antiviral activity against Vesicular stomatitis virus after 2 days by plaque reduction assay; assay type: functional, organism-based
Yellow fever virus = experiment: Antiviral activity against Yellow fever virus infected in BHK-21 cells assessed as inhibition of virus-induced cytopathicity after 3 to 4 days by MTT assay; assay type: functional, organism-based
[4] = Cytotoxicity against MDBK cells after 48 to 96 hrs by MTT assay; assay type: cell-based, Bos taurus; conditions: cattle, mdbk; summary of the method: as §1
Coxsackievirus B2 = experiment: Antiviral activity against Coxsackie virus type B2 virus infected in african green monkey Vero-76 cells after 3 days by plaque reduction assay; assay type: functional, organism-based; conditions: Enterovirus B, Vero 76, 72 h
Summary of the method: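 Vero 76 cells seeded at 2 × 10^5 cells/well, grown overnight to confluence at 37 °C in 5% CO2, then infected at 50–100 PFU/well. Unadsorbed virus removed. Overlay of DMEM with 1% inactivated FCS and 0.75% methylcellulose, with or without serial compound dilutions. After 3 days at 37 °C, fixed and stained with crystal violet in PBS/50% ethanol; plaques counted. EC50 is the concentration reducing plaque number by 50%.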

Vero = experiment: Cytotoxicity against african green monkey Vero 76 cells by crystal violet staining; assay type: cell-based; conditions: chlorocebus sabaeus, vero
Summary of the method: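 Mock-infected Vero 76 seeded at 4 × 10^5 cells/mL, run in parallel with plaque assays, with or without serial compound dilutions. Cell number of monolayers determined by crystal violet staining. CC50 = concentration reducing viable cell number 50%.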

[5] = system: Mammalian orthoreovirus 1; experiment: Antiviral activity against Reovirus-1 infected in BHK-21 cells assessed as inhibition of virus-induced cytopathicity after 3 to 4 days by MTT assay; assay type: functional, organism-based; conditions: Mammalian orthoreovirus 1, BHK-21
Summary of the method: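 BHK-21 cells seeded at 5 × 10^4 cells/well, grown overnight to confluent monolayers at 37 °C in 5% CO2, then infected at m.o.i. 0.01 in serum-free medium. One hour later, MEM Earle's with 1% final inactivated FCS added, with or without serial compound dilutions. Viability read by MTT after 3–4 days at 37 °C. EC50 is the concentration giving 50% protection from cytopathogenicity.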

[6] = system: Human immunodeficiency virus 1; experiment: Antiviral activity against HIV1 infected in human MT4 cells assessed as inhibition of virus-induced cytopathicity after 4 days by MTT assay; assay type: functional, organism-based
MT4 = experiment: Cytotoxicity against human MT4 cells after 96 hrs by MTT assay; assay type: cell-based; conditions: mt4, 96 h
Summary of the method: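 Exponentially growing mock-infected MT-4 seeded at 1 × 10^5 cells/mL in RPMI-1640 with 10% FCS, penicillin and streptomycin. Incubated with or without serial compound dilutions at 37 °C, 5% CO2. Viability by MTT after 96 h. CC50 = concentration reducing viability 50%.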

SMILES | EC50 (Poliovirus 1) | EC50 [1] | CC50 [2] | EC50 (Human alphaherpesvirus 1) | Activity (Vaccinia virus) | Activity [3] | EC50 (Yellow fever virus) | CC50 [4] | EC50 (Coxsackievirus B2) | CC50 (Vero) | EC50 [5] | inhibition [6] | CC50 (MT4)
O=c1cccc2n1CC1CC2CN(/N=N/c2ccc(Cl)cc2)C1 (stereo not given) | > 55 µM | > 55 µM | 85 µM | > 55 µM | inactive | inactive | > 85 µM | 97 µM | > 55 µM | 55 µM | > 85 µM | inactive | 46 µM
c1ccc(/N=N/N2CCN(c3ncccn3)CC2)cc1 | > 65 µM | > 65 µM | > 100 µM | > 65 µM | inactive | inactive | > 100 µM | > 100 µM | 10 µM | 65 µM | > 100 µM | inactive | 90 µM
Clc1ccc(/N=N/N2CCCC2)cc1 | 42 µM | > 100 µM | > 100 µM | > 100 µM | inactive | inactive | > 100 µM | > 100 µM | > 100 µM | > 100 µM | > 100 µM | inactive | > 100 µM
c1ccc(/N=N/N2CCCCC2)cc1 | > 100 µM | > 100 µM | > 100 µM | > 100 µM | inactive | inactive | > 100 µM | > 100 µM | > 100 µM | > 100 µM | > 100 µM | inactive | > 100 µM
Brc1ccc(/N=N/N2CCCC2)cc1 | 51 µM | > 100 µM | > 100 µM | > 100 µM | inactive | inactive | > 100 µM | > 100 µM | > 100 µM | ≥ 100 µM | > 100 µM | inactive | > 100 µM
COc1ccc(/N=N/N2CCCC2)cc1 | > 90 µM | > 90 µM | ≥ 100 µM | > 90 µM | inactive | inactive | > 100 µM | 60 µM | > 90 µM | 90 µM | > 100 µM | inactive | 68 µM
CN1CCN(/N=N/c2ccccc2)CC1 | > 45 µM | > 45 µM | 70 µM | > 45 µM | inactive | inactive | > 70 µM | > 100 µM | 14 µM | 45 µM | > 70 µM | inactive | 65 µM
Clc1ccc(/N=N/N2CCCCC2)cc1 | > 100 µM | > 100 µM | > 100 µM | > 100 µM | inactive | inactive | > 100 µM | > 100 µM | > 100 µM | > 100 µM | > 100 µM | inactive | > 100 µM
c1ccc(/N=N/N2CCN(c3ccccc3)CC2)cc1 | > 100 µM | 8 µM | > 100 µM | > 100 µM | inactive | inactive | > 100 µM | > 100 µM | > 100 µM | ≥ 100 µM | > 100 µM | inactive | 33 µM
Brc1cccc(/N=N/N2CCCC2)c1 | > 100 µM | > 100 µM | > 100 µM | > 100 µM | inactive | inactive | > 100 µM | > 100 µM | > 100 µM | ≥ 100 µM | > 100 µM | inactive | > 100 µM
